Source: PubChem BioAssay
Shown are actives, neighbours in structure and some others; about 2.3% of the full set was active somewhere.
DNMT1 block = human DNMT1 methyltransferase inhibitors, primary screen, biochemical, molecular beacon, fluorescence, HinP1I cleavage, uHTS; hit rate 0.83% among 360,000; DNA (cytosine-5)-methyltransferase 1 (Homo sapiens), P26358; AID 588458, 2011; inhibition (reported as % activation of signal), % at 10 µM; in the data active = inhibition above about 50%
Scp-1 inhibitor = Scp-1 phosphatase inhibitors, primary screen, biochemical, colorimetric, uHTS; hit rate 0.88% among 340,000; Carboxy-terminal domain RNA polymerase II polypeptide A small phosphatase 1 (Homo …; Recombinant Scp1, phosphopeptide, malachite green phosphate absorbance; inhibition, % at 20 µM;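 active = inhibition above about 50% at 20 µM, limit read from the data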;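 note: plate controls were DMSO wells with enzyme for no effect and wells lacking enzyme for full effect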
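Test system: SCP-1 catalytic domain; Buffer or medium: Acidic Tris acetate buffer with magnesium and detergent; Also added: Phosphorylated 17-residue peptide substrate; Compound: single 20 µM dose, 1% DMSO; Schedule: enzyme reaction 45 min at room temperature, colour 5 min, stabilisation 30 min; Signal: Phosphate-binding colour reagent, absorbance read at 630 nm.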
Rpn11 block = Rpn11 (PSMD14) deubiquitinase inhibitors, primary screen, biochemical, fluorescence polarization, uHTS. AID 588493, 2011. 26S proteasome non-ATPase regulatory subunit 14 (Homo sapiens), O00487. human 26S proteasome, Ub4-pepOG fluorescence polarization; 20S core pre-blocked with epoxomicin. inhibition, % at 20 µM. hit rate 0.59% among 360,000;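 active = inhibition at 20 µM, scaled to each plate's controls, above about 33%, limit read from the data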
LMPTP block = LMPTP phosphatase inhibitors, primary screen, biochemical, fluorescence intensity, uHTS; Low molecular weight phosphotyrosine protein phosphatase (Homo sapiens), P24666; recombinant LMPTP-A, OMFP fluorogenic substrate; inhibition, % at 20 µM; hit rate 0.22% among 360,000; AID 651560, 2012;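 active = compounds that cut the enzyme signal by at least half of the control window in the single-dose screen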;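 note: plate controls were DMSO wells with enzyme plus substrate for no effect and substrate without enzyme for full effect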
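Material: LMPTP-A; amount: 0.625 nM enzyme; doses: single 20 µM dose; times: reaction 50 min, room temperature, dark; technique: fluorescence intensity of OMFP turnover product; benchmarks: no-enzyme and uninhibited controls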
STEP block = STEP phosphatase inhibitors, primary screen, biochemical, fluorescence intensity, uHTS. Tyrosine-protein phosphatase non-receptor type 5 (Homo sapiens), P54829. recombinant STEP, OMFP fluorogenic substrate. inhibition, % at 20 µM. hit rate 0.25% among 360,000. AID 588621, 2011;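 active = inhibition at 20 µM, scaled per plate between control wells, above about 37%, limit read from the data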;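 note: 0% = DMSO with enzyme and substrate and 100% = substrate only without enzyme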
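Assay system: isolated STEP enzyme. Buffer or medium: pH 6.0 Bis-Tris with DTT and Tween 20. Also added: fluorogenic phosphatase substrate OMFP at 25 µM final. Dosing: 20 µM, 1% DMSO. Timing: 20 min reaction, room temperature, in the dark. Measured by: fluorescence intensity, excitation 480 nm, emission 540 nm. Evaluation: normalized % inhibition.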
SUMO1 PPI mod = modulators of SUMO1 protein-protein interactions, primary screen, biochemical, uHTS. hit rate 0.33% among 360,000. SUMO1 binding to a labelled peptide, TR-FRET, 1 h. Small ubiquitin-related modifier 1 (Homo sapiens), P63165. inhibition, % at 20 µM. AID 602429, 2012; in the data active = inhibition above about 37%
DNMT1 interf DR = spectral interference with molecular beacon fluorescence, dose response, artefact control for DNMT1 inhibitor project, biochemical, fluorescent molecular beacon. 200 tested, under 10 active. IC50, µM. shares compounds with DNMT1 block. spectral interference counter-screen; call rule not given here
DNMT1 inh conf = DNMT1 methyltransferase inhibitor retest, confirmation, biochemical, molecular beacon, fluorescence, single concentration | DNMT1 molecular beacon HinP1I cleavage | shares compounds with DNMT1 block | inhibition, % at 10 µM | hit rate 8% among 2,300;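 active = average inhibition of at least 30% in the single-concentration confirmation test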
Beacon interf = beacon fluorescence artifact counter-screen. shares compounds with DNMT1 block. DNMT1 molecular beacon spectral interference counterscreen, fluorescence 485/520. activation (fluorescence interference), % at 10 µM. hit rate 1% among 2,300;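 active = activation of at least 30% at 10 µM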;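 note: DNMT1 catalytic domain with a HinP1I cleavage step and a FAM/dabcyl DNA beacon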
Rpn11 inh conf = Rpn11 (PSMD14) deubiquitinase inhibitors, confirmation, biochemical, fluorescence polarization, single concentration; shares compounds with Rpn11 block; purified human 26S proteasome, Ub4-pepOG fluorescence polarization; proteasome pretreated with epoxomicin; inhibition, % at 20 µM; hit rate 29% among 1,900
MMP-2 counter = MMP-2 enzyme inhibition, confirmation, counter-screen for RPN11 inhibitor project, biochemical, fluorescence, single concentration. recombinant MMP-2, FRET peptide cleavage fluorescence. inhibition, % at 20 µM. hit rate 4% among 1,900. shares compounds with Rpn11 block;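 note: human MMP-2 activated beforehand with APMA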
Target sequence (P08253 whole entry, looked up): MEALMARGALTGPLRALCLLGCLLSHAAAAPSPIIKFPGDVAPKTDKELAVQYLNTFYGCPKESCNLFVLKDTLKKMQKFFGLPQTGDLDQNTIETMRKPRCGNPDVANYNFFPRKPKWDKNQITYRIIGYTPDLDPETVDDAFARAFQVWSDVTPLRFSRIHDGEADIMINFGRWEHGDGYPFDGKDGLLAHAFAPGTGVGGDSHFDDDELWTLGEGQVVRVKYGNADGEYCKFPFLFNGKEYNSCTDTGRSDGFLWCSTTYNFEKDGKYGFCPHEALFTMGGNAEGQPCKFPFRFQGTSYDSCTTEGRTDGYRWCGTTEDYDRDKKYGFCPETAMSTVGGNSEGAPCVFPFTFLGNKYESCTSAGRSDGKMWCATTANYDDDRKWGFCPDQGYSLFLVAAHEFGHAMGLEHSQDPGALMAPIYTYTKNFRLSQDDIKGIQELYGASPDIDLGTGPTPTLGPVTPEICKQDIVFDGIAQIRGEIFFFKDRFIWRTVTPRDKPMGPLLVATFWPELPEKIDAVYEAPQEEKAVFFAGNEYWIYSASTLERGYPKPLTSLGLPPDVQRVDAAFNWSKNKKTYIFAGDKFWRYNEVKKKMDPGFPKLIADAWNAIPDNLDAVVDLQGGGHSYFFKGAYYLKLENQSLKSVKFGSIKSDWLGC
Thrombin inh = bovine thrombin protease inhibition, confirmation, counter-screen for Rpn11 inhibitor project, biochemical, fluorescence polarization, single concentration | shares compounds with Rpn11 block | bovine thrombin cleavage of Ub4-pepOG | inhibition, % at 20 µM | hit rate 13% among 1,900 | AID 602333, 2012;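 active = mean inhibition at least 40% at 20 µM, or signal 3 deviations below plate average, so some actives read negative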;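 note: plate controls were thrombin with DMSO for no effect and buffer wells lacking thrombin for full effect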
STEP conf = STEP phosphatase inhibitor hit confirmation, biochemical, fluorescence intensity, single concentration. shares compounds with STEP block. recombinant STEP, OMFP fluorogenic substrate. inhibition, % at 20 µM. hit rate 32% among 520; call rule not given here;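 note: 0% = enzyme with substrate plus DMSO and 100% = substrate without enzyme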
* hit, by the source's call; · = not tested or not shown; + = active, no number. Cut-off read from the data, not from the text of the source, unless noted: active = inhibition above about 40%; inactive = the rest.

SMILES | DNMT1 block | Scp-1 inhibitor | Rpn11 block | LMPTP block | STEP block | SUMO1 PPI mod | DNMT1 inh conf | Beacon interf | Rpn11 inh conf | MMP-2 counter | Thrombin inh | STEP conf | others
O=C1CNC(=O)/C1=C\N1CCCCC1 | -2 | -6 | 2 | 0 | 0 | -4 | · | · | · | · | · | ·
CC(=O)c1ccc(NC(=O)/C(=C\c2cccs2)NC(=O)c2ccco2)cc1 | -1 | -8 | -2 | 0 | -3 | -17 | · | · | · | · | · | ·
COc1ccc(-c2ccc(NC(=O)c3ccc(Br)o3)cc2)nn1 | 56* | 50 | 77* | 54* | 42* | 9 | 5 | 4 | 13 | 16 | -21 | 33*
O=C(COC(=O)CNS(=O)(=O)c1cc(C(F)(F)F)ccc1Cl)NC1CC1 | 5 | 2 | -2 | -1 | -3 | 3 | · | · | · | · | · | ·
O=C(O)CCN1C(=O)/C(=C/c2ccc(-c3nc4ccccc4s3)o2)SC1=S | 99* | 46 | + | 3 | 70* | 91* | 47* | 0 | 173* | -17 | 35 | · | DNMT1 interf DR=>99
CCOc1ccc2nc(N3C(=O)/C(=C/c4ccc(Cl)cc4)NC3=S)sc2c1 | 94* | 55* | 47* | 39 | 4 | 79* | 16 | -2 | 31 | -6 | 0 | ·
COc1cc(/C=C2\SC(=O)N(CC(=O)Nc3ccc(C)cc3)C2=O)cc(Cl)c1OCC(=O)O | 90* | 26 | 87* | 84* | 98* | 47* | 3 | 6 | 4 | -12 | 25 | ·
CCOC(=O)c1sc(NC(=O)/C=C/c2c(F)cccc2Cl)nc1C | 60* | -5 | 48* | 7 | 0 | 1 | 0 | -2 | 0 | 12 | 8 | ·
Cc1cccc(N2C(=O)CC(Sc3nc(C)cc(C)n3)C2=O)c1 (centres undefined) | 2 | -7 | -4 | 0 | -2 | -1 | · | · | · | · | · | ·
O=C(CSc1nc(-c2ccc(F)cc2)nc2c1Cc1ccccc1O2)Nc1cccc(C(=O)O)c1 | 99* | 89* | + | 88* | 97* | 108* | 6 | -14 | 0 | 2 | 82* | 13*
COc1cccc(/C=N/Nc2ncnc3c2[nH]c2ccc(C)cc23)c1OC | 60* | 20 | 4 | 26 | 77* | 90* | 1 | -3 | · | · | · | 4
COc1ccc(CC(=O)OC(C)C(=O)NC2CCCCC2C)cc1 (centres undefined) | -1 | -7 | 0 | -1 | 0 | 1 | · | · | · | · | · | ·
CCC(C)(C(=O)NC1CCCCC1)N(CC1CCCO1)C(=O)Cc1cccs1 (centres undefined) | 0 | -5 | -4 | -1 | 2 | -1 | · | · | · | · | · | ·
COc1ccccc1OCC(=O)NNc1c2ccccc2nc2ccccc12 | -4 | -7 | -1 | 3 | 3 | -20 | · | · | · | · | · | ·
O=C(N/N=C/c1ccc(F)cc1)c1ccccc1 | 1 | -5 | -2 | 1 | 2 | 0 | · | · | · | · | · | ·
COc1ccc(N=Cc2oc3ccc4ccccc4c3c2O)cc1 | 60* | 40 | 56* | 11 | 20 | -15 | 4 | 2 | 60* | -42 | 21 | ·
CC1(C)CC(=O)C(C=NCC2CCN(C(=O)Cc3ccccc3)CC2)=C(O)C1 | 76* | 4 | 137* | 15 | 48* | 70* | 4 | 2 | 93* | 3 | -8 | 0
Cc1nnc2sc(-c3ccc(NC(=O)c4ccc(-c5ccc(Cl)cc5Cl)o4)cc3)nn12 | 65* | 36 | + | 56* | 95* | 31 | 8 | 1 | 19 | -41 | 44* | 60*
Cc1ccc(NC(=O)CSc2nc3[nH]c(=O)cc(O)c3s2)c(Br)c1 | 7 | 3 | 15 | 3 | -1 | 8 | · | · | · | · | · | ·
C/C(CC(C)C)=N\NS(=O)(=O)c1ccc(C)c([N+](=O)[O-])c1 | 86* | 1 | -26 | -1 | 90* | -6 | 1 | 10 | · | · | · | -4
COc1ccc(NC(=O)/C(C#N)=C/c2ccc(-c3ccccc3C(=O)O)o2)cc1 | 2 | -10 | -6 | -1 | 0 | -11 | · | · | · | · | · | ·
O=C(Cn1c2ccccc2c(=O)c2ccccc21)N/N=C/c1cc([N+](=O)[O-])ccc1N1CCCCCC1 | 72* | 87* | + | 66* | 89* | -7 | 4 | 5 | 19 | 8 | 12 | 12
Cn1nnc(NCc2cc(Br)ccc2OCc2ccccc2F)n1 | 77* | -6 | -13 | -1 | 66* | 1 | 0 | 5 | · | · | · | 24
